From ChEMBL document CHEMBL1135768, “Design, synthesis, and SAR of tachykinin antagonists: modulation of balance in NK(1)/NK(2) receptor antagonist activity” (J Med Chem, 2002)

Key:
[1] = molecular target: T1, Substance-K receptor (Cavia porcellus) (UniProt Q64077); test: Effective dose concentration required for In vivo binding affinity towards Tachykinin receptor 2 (NK2) receptor after oral administration in presence of agonist BANK in guinea pig pulmonary tissue in pulmonary mechanics assay
T1 sequence (whole entry): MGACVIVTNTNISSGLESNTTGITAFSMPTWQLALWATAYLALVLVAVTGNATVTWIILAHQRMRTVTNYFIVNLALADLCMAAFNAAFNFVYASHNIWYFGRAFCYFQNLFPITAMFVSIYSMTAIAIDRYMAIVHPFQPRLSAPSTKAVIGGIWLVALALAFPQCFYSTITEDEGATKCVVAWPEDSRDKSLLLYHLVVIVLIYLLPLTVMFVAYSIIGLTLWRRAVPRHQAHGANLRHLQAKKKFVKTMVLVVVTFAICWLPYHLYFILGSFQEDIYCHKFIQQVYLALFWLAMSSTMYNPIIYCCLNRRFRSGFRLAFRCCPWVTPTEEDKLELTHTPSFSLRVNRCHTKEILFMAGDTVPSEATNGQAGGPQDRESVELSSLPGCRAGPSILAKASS

[2] = Bioavailability in rat (dose 1-10 uM/kg i.v.); assay type: ADME, organism-based; settings: in vivo, iv
Method in brief: (§1)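 Compound given to rat (n = 3) or dog (n = 1) by iv bolus at 1–10 μmol/kg, or orally at 10–100 μmol/kg, as a solution in 75% poly(ethylene glycol) 400 in normal saline.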

[3] = molecular target: Substance-P receptor (Cavia porcellus) (UniProt P30547); test: Effective dose concentration required for In vivo binding affinity towards Tachykinin receptor 1 after oral administration in presence of agonist ASMSP in guinea pig pulmonary tissue in lung plasma extravation assay; assay type: organism-based
Chain of Substance-P receptor (Cavia porcellus) (P30547 whole entry): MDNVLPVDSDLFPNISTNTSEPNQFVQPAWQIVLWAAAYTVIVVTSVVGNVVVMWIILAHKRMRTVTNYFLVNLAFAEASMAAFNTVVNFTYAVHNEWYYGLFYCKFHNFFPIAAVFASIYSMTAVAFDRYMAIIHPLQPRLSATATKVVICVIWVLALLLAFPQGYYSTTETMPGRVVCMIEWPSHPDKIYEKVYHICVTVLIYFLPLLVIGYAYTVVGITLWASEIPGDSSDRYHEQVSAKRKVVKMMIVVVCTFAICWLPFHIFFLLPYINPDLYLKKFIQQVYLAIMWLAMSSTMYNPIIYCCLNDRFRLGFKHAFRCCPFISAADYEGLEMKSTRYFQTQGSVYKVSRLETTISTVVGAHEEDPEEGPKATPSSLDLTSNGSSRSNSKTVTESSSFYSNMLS
Method in brief: (§2)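 Guinea pig lung plasma extravasation model. Antagonist dosed orally; NK1-selective agonist ASMSP challenge 2 h postdose. Single ED50 calculated from dose response in three to six animals per dose over 4–5 dose levels, doses staggered across several days.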

[4] = molecular target: Substance-P receptor (Homo sapiens, UniProt P25103); test: Inhibition of binding of [3H]SP to Tachykinin receptor 1 of human tachykinin receptor expressed in mouse erythroleukemia cells; assay type: cell-based
Chain of Substance-P receptor (P25103 whole entry): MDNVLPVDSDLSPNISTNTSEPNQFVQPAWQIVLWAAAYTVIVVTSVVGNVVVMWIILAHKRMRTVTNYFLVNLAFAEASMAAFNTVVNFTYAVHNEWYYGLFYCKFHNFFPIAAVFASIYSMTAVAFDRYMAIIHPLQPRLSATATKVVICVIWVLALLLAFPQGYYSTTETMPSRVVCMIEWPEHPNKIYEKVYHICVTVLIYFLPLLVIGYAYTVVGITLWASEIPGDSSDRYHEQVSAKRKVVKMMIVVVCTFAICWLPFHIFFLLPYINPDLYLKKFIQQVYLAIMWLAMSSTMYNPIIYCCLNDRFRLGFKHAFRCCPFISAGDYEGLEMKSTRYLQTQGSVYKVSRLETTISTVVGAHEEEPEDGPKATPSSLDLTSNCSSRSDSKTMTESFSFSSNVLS

[5] = molecular target: T2, Substance-K receptor (Oryctolagus cuniculus) (UniProt P79218); test: Tested for the binding affinity towards tachykinin receptor 2 (NK2) in rabbit pulmonary artery tissue
T2 sequence (whole entry): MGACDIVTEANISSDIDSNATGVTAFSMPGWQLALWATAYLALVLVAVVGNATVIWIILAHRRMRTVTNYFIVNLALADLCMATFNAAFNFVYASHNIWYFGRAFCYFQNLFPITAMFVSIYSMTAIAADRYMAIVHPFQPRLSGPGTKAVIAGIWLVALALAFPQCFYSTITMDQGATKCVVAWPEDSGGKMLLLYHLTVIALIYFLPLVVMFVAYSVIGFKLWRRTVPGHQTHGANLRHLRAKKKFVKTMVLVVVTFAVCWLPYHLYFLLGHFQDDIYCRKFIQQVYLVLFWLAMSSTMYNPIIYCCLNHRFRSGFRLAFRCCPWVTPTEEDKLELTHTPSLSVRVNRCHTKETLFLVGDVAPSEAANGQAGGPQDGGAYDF

[6] = Bioavailability in dog (dose 1-10 uM/kg i.v.); assay type: ADME, organism-based, Canis lupus familiaris; settings: in vivo, iv
Method in brief: as §1

[7] = molecular target: T3, Substance-K receptor (Homo sapiens, UniProt P21452); test: Inhibition of binding of [3H]NKA to human Tachykinin receptor 2 (NK2) expressed in mouse erythroleukemia cells; assay type: cell-based
T3 sequence (P21452 whole entry): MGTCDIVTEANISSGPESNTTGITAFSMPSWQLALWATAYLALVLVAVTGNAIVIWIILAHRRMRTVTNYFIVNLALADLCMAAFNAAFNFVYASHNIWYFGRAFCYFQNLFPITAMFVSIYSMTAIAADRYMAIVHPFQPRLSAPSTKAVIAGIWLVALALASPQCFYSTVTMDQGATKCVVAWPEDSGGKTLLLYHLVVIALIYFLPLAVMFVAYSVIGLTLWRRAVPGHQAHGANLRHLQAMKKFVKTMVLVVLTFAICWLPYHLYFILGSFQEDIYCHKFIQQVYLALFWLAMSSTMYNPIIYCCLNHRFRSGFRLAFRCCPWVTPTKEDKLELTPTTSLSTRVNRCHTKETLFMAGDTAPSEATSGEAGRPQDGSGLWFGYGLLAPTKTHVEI

[8] = molecular target: T4, Neuromedin-K receptor (Homo sapiens, UniProt P29371); test: Inhibition of binding of [125I]MPNI to human Tachykinin receptor 3 (NK3) expressed in mouse erythroleukemia cells; assay type: cell-based
T4 sequence (P29371 whole entry): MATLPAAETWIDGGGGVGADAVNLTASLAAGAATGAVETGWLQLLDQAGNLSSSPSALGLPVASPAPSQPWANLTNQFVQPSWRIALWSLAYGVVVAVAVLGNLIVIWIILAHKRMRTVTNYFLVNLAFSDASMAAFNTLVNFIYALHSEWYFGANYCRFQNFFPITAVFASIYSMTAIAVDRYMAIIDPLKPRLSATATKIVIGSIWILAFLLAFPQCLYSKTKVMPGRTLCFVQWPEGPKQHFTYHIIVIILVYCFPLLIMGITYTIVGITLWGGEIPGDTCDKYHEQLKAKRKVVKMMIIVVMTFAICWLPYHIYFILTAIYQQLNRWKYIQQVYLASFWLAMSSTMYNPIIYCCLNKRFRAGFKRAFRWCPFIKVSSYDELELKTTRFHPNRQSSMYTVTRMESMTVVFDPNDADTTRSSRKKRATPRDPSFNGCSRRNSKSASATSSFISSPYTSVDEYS

[9] = molecular target: Substance-P receptor (Cavia porcellus) (UniProt P30547); test: In vivo potency as dose ratio (ED50 ratio for Tachykinin receptor 1 in presence and absence of antagonist) in guinea pig PMM after oral administration at a dose 30 uM/Kg
[10] = molecular target: T1, Substance-K receptor (Cavia porcellus); test: In vivo potency as dose ratio (ED50 ratio for Tachykinin receptor 2 (NK2) in presence and absence of antagonist) in guinea pig PMM after intravenous administration at a dose 10 uM/Kg
[11] = molecular target: T1, Substance-K receptor (Cavia porcellus); test: In vivo potency as dose ratio (ED50 ratio for Tachykinin receptor 2 (NK2) in presence and absence of antagonist) in guinea pig PMM after oral administration at a dose 30 uM/Kg
[12] = molecular target: Substance-P receptor (Cavia porcellus) (UniProt P30547); test: In vivo binding affinity towards Tachykinin receptor 1 after oral administration in presence of agonist ASMSP in guinea pig pulmonary tissue in lung plasma extravation assay; assay type: organism-based
Method in brief: as §2

[13] = molecular target: Substance-P receptor (Cavia porcellus) (UniProt P30547); test: In vivo potency as dose ratio (ED50 ratio for Tachykinin receptor 1 in presence and absence of antagonist) in guinea pig PMM after intravenous administration at a dose 10 uM/Kg
[14] = molecular target: T1, Substance-K receptor (Cavia porcellus); test: In vivo binding affinity towards Tachykinin receptor 2 (NK2) receptor after oral administration in presence of agonist BANK in guinea pig pulmonary tissue in pulmonary mechanics assay
[15] = system: Substance-P receptor (Oryctolagus cuniculus); test: Tested for the binding affinity towards tachykinin receptor 1 (NK1) in rabbit pulmonary artery tissue
[16] = molecular target: T1, Substance-K receptor (Cavia porcellus); test: In vivo binding affinity towards Tachykinin receptor 2 (NK2) after oral administration in presence of agonist BANK in guinea pig pulmonary tissue in pulmonary mechanics assay
[17] = molecular target: T3, Substance-K receptor; test: Inhibition of binding of [3H]NKA to human Tachykinin receptor 2 (NK2) in mouse erythroleukemia cells

ED50 [1]	bioavailability [2]	ED50 [3]	Ki [4]	pKB [5]	bioavailability [6]	Ki [7]	Ki [8]	dose ratio [9]	dose ratio [10]	dose ratio [11]	ED50 [12]	dose ratio [13]	ED50 [14]	pKB [15]	ED50 [16]	Ki [17]	SMILES
13 µmol/kg	9%	0.6 µmol/kg	0.12 nM	8.26	18%	0.64 nM											CN(C[C@@H](CCN1CCC(c2ccccc2[S@+](C)[O-])CC1)c1ccc(Cl)c(Cl)c1)C(=O)c1cc(C#N)cc2ccccc12
			0.27 nM	8.2		35 nM	9.4 nM	50	155	49	0.5 µmol/kg	384	9.3 µmol/kg	8.7			CNC(=O)C1(N2CCCCC2=O)CCN(CC[C@H](CN(C)C(=O)c2c(OC)c(C#N)cc3ccccc23)c2ccc(Cl)c(Cl)c2)CC1
	7%		0.14 nM	8.7	18%		39 nM				1 µmol/kg				3 µmol/kg	0.34 nM	COc1ccc(C2CCN(CC[C@H](CN(C)C(=O)c3cc(C#N)cc4ccccc34)c3ccc(Cl)c(Cl)c3)CC2)c([S@+](C)[O-])c1
